From PubChem
FLuc inh counter – Photinus pyralis luciferase inhibition counter-screen; AID 1006; inhibition, % at 10 µM; P08659; 200,000 compounds, 1.5% hits; ATPLite firefly luciferase biochemical luminescence, 10 min;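 active means inhibition above about 50% when tested at 10 µM, limit read from the data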
Target sequence (P08659 whole entry, looked up): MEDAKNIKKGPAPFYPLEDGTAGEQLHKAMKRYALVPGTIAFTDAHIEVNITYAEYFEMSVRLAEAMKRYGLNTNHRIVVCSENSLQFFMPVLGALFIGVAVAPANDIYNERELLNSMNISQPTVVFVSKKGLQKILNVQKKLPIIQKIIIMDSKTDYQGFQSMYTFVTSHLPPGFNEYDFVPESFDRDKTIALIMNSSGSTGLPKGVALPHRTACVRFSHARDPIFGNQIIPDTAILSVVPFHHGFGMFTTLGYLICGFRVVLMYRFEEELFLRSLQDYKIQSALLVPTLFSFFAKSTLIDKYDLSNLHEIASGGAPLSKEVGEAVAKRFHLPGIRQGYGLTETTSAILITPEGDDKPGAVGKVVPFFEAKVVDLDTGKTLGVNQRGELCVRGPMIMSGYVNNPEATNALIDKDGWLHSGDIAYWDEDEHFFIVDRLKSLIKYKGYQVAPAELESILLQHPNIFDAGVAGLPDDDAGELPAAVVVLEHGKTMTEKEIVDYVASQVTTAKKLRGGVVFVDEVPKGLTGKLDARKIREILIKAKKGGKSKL
C8 TRAIL sens – sensitizes caspase-8 expressing cells to TRAIL; NB7+C8 cells + TRAIL, ATPlite viability luminescence; inhibition (viability loss, TRAIL sensitization), % at 10 µM; 360,000 compounds, 1% hits; AID 624354;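 active means compounds causing at least 50% loss of cell viability in the single-dose screen, relative to plate controls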
NF-kB neuron act – NF-kB expression increase, human neuronal cells; 190,000 compounds, 1.6% hits; NF-kB reporter expression; stronger effect = higher value; fold change at 12.5 µM; in the data active means fold change above about 3.3
PPC-1+TRAIL kill – PPC-1 cancer cell killing with TRAIL present; PPC-1 cells + TRAIL, ATPLite viability luminescence; 220,000 compounds, 0.41% hits; cell killing (% activity), % at 4 µM or 5 µM;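 active means cell killing above 50% in the first pass at 4 µM, then a duplicate retest at 5 µM averaging 50% or more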
APP 5'UTR act – APP 5'UTR luciferase reporter activation. AID 1276. activation, % at 2 µM. SH-SY5Y APP 5'UTR luciferase reporter, luminescence; zero percent = DMSO vehicle wells. 190,000 compounds, 1% hits;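 active means activation above a set limit, based on mean plus 3 SD of controls, cut at about 140% in these data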
FLuc stim CS – firefly luciferase counter-screen for stimulation assays. ATPlite luciferase biochemical, luminescence, 10 min; 0 = ATP-free wells, 1 = DMSO control. P08659. activation factor at 10 µM. 200,000 tested, under 10 active;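 active means luciferase activation factor, scaled between plate controls, of at least 2 with compound at 10 µM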
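Assay system: Luciferase/luciferin reagent mix; Medium: PBS as buffer for the ATP substrate; Dosing: test compounds dosed from 2 mM stocks in 100% DMSO; Times: 10 min, room temperature; Signal: luminescence from luciferase reaction; Read-out: luciferase activation; Controls: No-ATP low control, compound-free enzyme-plus-ATP high control.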
A number is an active result; n = inactive; x = no result given. Most compounds without a hit are left out; they make up all but 2.2% or so of the library.

SMILES	FLuc inh counter	C8 TRAIL sens	NF-kB neuron act	PPC-1+TRAIL kill	APP 5'UTR act	FLuc stim CS
Cc1ccc(NC(=O)Cn2nnc(C(=O)NCc3ccc(Cl)cc3)c2N)cc1F	x	n	x	x	x	x
Cc1ccc(NC(=O)CSc2nnc(-c3ccccc3C)o2)cc1C	n	n	n	n	n	n
CCc1ccc(C(=O)COC(=O)C2CCN(c3ccc(C(F)(F)F)cn3)CC2)cc1	x	n	x	x	x	x
CC1=C(/C=C/C(C)=C/C=C/C(C)=C\C(=O)O)C(C)(C)CCC1	x	n	x	x	x	x
CCCS(=O)(=O)NC(=O)C1(C)CCN(C(=O)c2ccc(OC)cc2OC)C1 (stereo unspecified)	x	n	x	x	x	x
O=C(/C=C\N1CCOCC1)c1ccc(Br)cc1	x	n	x	x	x	x
CCCCCCOc1ccc(OC(=O)c2ccncc2)cc1	n	n	9.9	n	n	n
Brc1ccc(-c2nnc3sc(CN4CCC5(CC4)OCCO5)cn23)cc1	n	66	n	n	n	n
CC(=O)Nc1cc(-c2cccc(C(=O)NCCN(C)C)c2)cn2c(-c3ccccc3)cnc12	x	n	x	x	x	x
O=C(CSc1nnc(-c2ccccc2Cl)o1)Nc1ccc2c(c1)OCCO2	n	n	n	n	141	n
O=C(/C=C/c1cccc(Cl)c1)NCCN1CCOCC1	n	n	n	n	n	n
O=C(COC(=O)Cc1ccc(Cl)c(Cl)c1)NCCc1ccccc1	x	n	x	x	x	x
O=C(NCCC1=CCCCC1)c1coc(=O)c(Br)c1	n	53	n	n	n	n
COC(=O)c1cc(-c2ccc(OC)cc2)on1	n	n	n	n	n	n
COc1cccc(C(=O)Nc2cccc(-c3ccc(N4CCOCC4)nn3)c2)c1OC	x	67	x	x	x	x
O=C(N/N=C/c1ccccc1C(F)(F)F)c1ccc(O)cc1	55	n	n	n	n	n
CC1(C)CC(=O)C/C(=N/Nc2nc3ccccc3s2)C1	n	n	n	n	n	n
O=C(Nc1cccc(-c2ccc(N3CCOCC3)nn2)c1)c1ccc(F)cc1F	x	51	x	x	x	x
O=C(NCCCN1CCOCC1)c1cc(-c2cccs2)on1	n	n	7.3	n	n	n
CCOC(=O)Nc1nc(-c2ccccc2)c(C(=O)c2ccccc2)s1	n	n	3.59	n	n	n
O=C(O)c1ccc2c(c1)C(=O)N(c1cccc3ccccc13)C2=O	x	n	x	x	x	x
Cn1c(SCc2ccc(C#N)cc2Cl)nc2ccccc21	n	n	5.32	n	187.1	n
C1CN(CCN2CCOCC2)CCN1	x	n	x	x	x	x
CC(C)(C)c1ccc(C(=O)N/C(N)=N/c2nc3ccccc3o2)cc1	n	n	n	n	n	n
CCc1ccc(Nc2n[n+](-c3ccccc3)c(-c3ccc(N(CC)CC)cc3)s2)cc1	x	52.6	x	x	x	x
SMILES	FLuc inh counter	C8 TRAIL sens	NF-kB neuron act	PPC-1+TRAIL kill	APP 5'UTR act	FLuc stim CS
Clc1ccc(-c2cccs2)nn1	n	n	n	n	n	n
CC(C)c1ccc(Nc2nc(CC(=O)O)cs2)cc1	71	n	7.2	n	242	n
COc1cc(C)ccc1OCCOc1c(C)cc(Cl)cc1Cl	n	n	n	n	n	n
N/C(=N\OC(=O)/C=C/c1ccccc1Cl)c1ccccn1	74	n	4.1	n	n	n
CC(=O)c1cc(CCC(=O)NC2CCCCCC2)oc1C	x	n	x	x	x	x
O=C(Nc1nc2c(s1)CCCC2)c1ccc(Br)s1	n	n	6.1	n	146	n
CN(C)CCC1(C2=CCCC2)CC/C(=C/c2ccc(Cl)cc2)C1=O (stereo unspecified)	x	n	x	x	x	x
COc1ccc(-c2nc3cc(C)c(Br)c(C)n3c2Cc2ccccc2C(F)(F)F)cc1OC	x	n	x	x	x	x
C=CCN1C(=O)/C(=c2\sc3nc(=O)c(Cc4ccccc4Cl)nn3c2=O)c2ccccc21	x	n	x	n	x	x
O=C(N/N=C/c1ccccc1)c1ccc2c(c1)OCO2	x	56.2	x	x	x	x
Cc1ccccc1NC(=O)Cn1nnc(C(=O)NCc2ccco2)c1N	n	n	n	n	n	n
COc1ccc(C(=O)Nc2cccc(-c3ccc(N4CCOCC4)nn3)c2)cc1OC	x	64	x	x	x	x
Cc1ccc(NC(=O)/C(Cl)=C/c2ccccc2)cc1C	n	n	9.1	n	139	n
Cc1nn(-c2ccccc2)c(Cl)c1CN(C(=O)CCl)c1ccc(Cl)cc1	n	97.3	n	n	n	n
CC(C)Cn1c(/C=C/c2ccccc2)nc2ccccc21	58.4	n	n	n	n	n
Cc1ccsc1/C=C/c1ccc2ccccc2n1	n	56	5	n	177	n
CN(C)CCNc1ccc2ncn3c4ccc(O)cc4c(=O)c1c23	x	n	x	x	x	x
COc1ccc(OC)c(C=C2CCc3ccccc3C2=O)c1	x	n	x	x	x	x
CCCCC(=O)N(C)c1c(C)nc2ccc(C(=O)N(C)CCN(C)C)cn12	x	n	x	x	x	x
CSCC(=O)Nc1nc(-c2ccc3c(c2)OCCO3)cs1	n	n	4.77	n	152.8	n
COc1ccc(NC(=O)c2ccccn2)cc1	90	74	3.3	76	n	n
Cc1cccc(NC(=O)/C(C#N)=C/c2ccc(Cl)cc2)n1	x	n	x	x	x	x
Cc1ccc(Nc2nc(N)c3ccccc3n2)cc1C	x	79	x	x	x	x
c1csc(-c2nc3ccccc3[nH]2)c1	n	n	n	n	n	n
O=C(NCCC1=CCCCC1)c1ccc(Cl)cc1	n	x	5.5	n	228	n
SMILES	FLuc inh counter	C8 TRAIL sens	NF-kB neuron act	PPC-1+TRAIL kill	APP 5'UTR act	FLuc stim CS
COc1ccc(CCOC(=O)c2ccc(NC(=O)CC#N)cc2)cc1	x	n	x	x	x	x
COc1ccc(C(=O)Nc2ccccc2)cc1NC(=O)c1ccc([N+](=O)[O-])cc1	x	n	x	x	x	x
Oc1ccc(CN2CCN(c3ccccc3)CC2)c2cccnc12	n	n	n	n	n	n
O=C(Nc1nnc(-c2ccc(Br)cc2)o1)c1ccco1	x	53.7	x	x	x	x
NC(=O)c1ccc(NC(=O)COC(=O)c2cc3ccccc3cc2O)cc1	x	n	x	x	x	x
Cc1ccc(Nc2nc(=O)c3cccnc3s2)cc1	n	n	4.32	n	n	n
CCOC(=O)[C@H]1[C@H]2COc3ccc(OC)cc3[C@@H]2N2C(=O)CN(C)C(=O)[C@@]12C	x	n	x	x	x	x
COc1ccc(C(=O)Nc2cccc(/C=C/c3nc4ccccc4c(=O)[nH]3)c2)cc1	x	76	x	n	x	x
O=C(N/N=C/c1ccccn1)c1cc([N+](=O)[O-])cc([N+](=O)[O-])c1	n	n	n	n	n	n
Cc1csc(SCc2nnc(-c3ccc(Cl)cc3)o2)n1	n	n	3.7	n	n	n
Cc1ccc([N+](=O)[O-])cc1N=Nc1c(-c2ccc([N+](=O)[O-])cc2)[nH]n(C(N)=S)c1=O	n	50	n	n	n	n
